Results from different studies.
Effect on: enzyme activity
Mode: inhibitor
FGFR1: Fibroblast growth factor receptor 1 (FGFR1, Homo sapiens, UniProt P11362)

Nc1nc(Nc2ccccc2)sc1C(=O)c1c(F)cccc1F has a remaining activity of 64% (FGFR1; 10 µM).
The remaining activity of Cc1[nH]c(/C=C2\C(=O)Nc3ccc(F)cc32)c(C)c1C(=O)N[C@H]1CCN(C(=O)N(C)C)C1 is reported as 90% (FGFR1; 1 µM).
The remaining activity of CC(C)(C)c1nc2c(s1)c1nc(N)ncc1c1ccc(NS(=O)(=O)c3c(F)cccc3F)c(F)c12 is reported as 90% (FGFR1; radiometric; 1 µM).
With CCN(CC)c1ccc(C2=NNC(=O)CC2C)cc1[N+](=O)[O-] (stereo not drawn) the remaining activity was 90% (FGFR1; 10 µM).
CCN(CC)CCNC(=O)c1c(C)[nH]c(/C=C2\C(=O)Nc3ccc(F)cc32)c1C gave a remaining activity of 22% (FGFR1; 1 µM).
The remaining activity of FC(F)c1nc2ccccc2n1-c1nc(N2CCOCC2)nc(N2CCOCC2)n1 is reported as 102% (FGFR1; 10 µM).
Cc1sc(C(=O)NC2COC2)cc1-n1cc(NC(=O)Nc2c(F)cccc2Cl)cn1 has a remaining activity of 114% (FGFR1; 10 µM).
Cn1c(=O)n(-c2ccc(C(C)(C)C#N)cc2)c2c3cc(-c4cnc5ccccc5c4)ccc3ncc21 gave a remaining activity of 106% (FGFR1; 10 µM).
For CCCOc1ccc(OC)c(F)c1C(=O)c1ccc(C(=O)N[C@@H]2CNC[C@H]2NC(=O)c2ccc3[nH]ncc3c2)cc1, the remaining activity was 23% (Fibroblast growth factor receptor 1 (FGFR1, Homo sapiens, UniProt P11362, V561M); 10 µM).
The remaining activity of COc1cc(Nc2cnc(C#N)c(O[C@H](C)CN(C)C)n2)ncc1-c1cnn(C)c1 is reported as 107% (FGFR1; radiometric; 1 µM).
For Cc1cnc(NC2CCOCC2)nc1-n1cnc(C(=O)NC(CN)c2cc(F)cc(Cl)c2)c1 (stereo not drawn), the remaining activity was 118% (FGFR1; radiometric; 1 µM).
CC(C)(C)C(=O)c1sc(NC2CCCCC2)nc1N has a remaining activity of 87% (FGFR1; 10 µM).
